Where “and” joins values, the source holds several entries; their conditions need not be identical. Equal values may be shown once.
Tested on: Fibroblast
Assay: Multiplex assay against human fibroblast
Format: toxicity, cell-based
Conditions: 10 µM, compound concentration 10 uM
Method in brief: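 At seeding, live cells were stained with Hoechst33342, BioTracker Green Microtubule Cytoskeleton Dye, MitoTracker Red and Annexin V Alexa Fluor 680. After compound addition they were imaged on a CQ1 microscope at 37°C and 5% CO2, and CellPathfinder machine-learning gating sorted them into Hoechst high-intensity objects or normal cells, with normal cells further split into healthy, pyknosed or fragmented nuclei and pyknosed cells into mitotic or apoptotic. Tubulin, mitochondrial-mass and membrane-permeability phenotypes are given as per cents of cells with healthy nuclei.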

CN(c1ccccc1CNc1nc(Nc2ccc3c(c2)CC(=O)N3)ncc1C(F)(F)F)S(C)(=O)=O
Population Apoptotic (%) (12 h, replicate 1): 77% and 66%
Population Fragmented Nuclei (%) (12 h, replicate 1): 25% and 30%
Population Healthy Nuclei (%) (12 h, replicate 1): 60% and 55%
Population Hoechst High Intensity Objects (%) (12 h, replicate 1): 16% and 14%
Population Mitotic Cells (%) (12 h, replicate 1): 22% and 33%
Population Normal (%) (12 h, replicate 1): 83% and 85%
Population Pyknosed Nuclei (%) (12 h, replicate 1): 13% and 14%
Total Cell Count (12 h, replicate 1): 189 and 148
Population Fragmented Nuclei (%) (12 h, replicate 2): 56% and 49%
Population Healthy Nuclei (%) (12 h, replicate 2): 38% and 25%
Population Hoechst High Intensity Objects (%) (12 h, replicate 2): 39% and 31%
Population Mitochondria Different-Phenotype (%) (12 h, replicate 2): 5% and 14%
Population Mitotic Cells (%) (12 h, replicate 2): 100% and 64%
Population Normal (%) (12 h, replicate 2): 60% and 68%
Total Cell Count (12 h, replicate 2): 83 and 80
Population Apoptotic (%) (24 h, replicate 1): 70% and 91%
Population Fragmented Nuclei (%) (24 h, replicate 1): 26% and 36%
Population Healthy Nuclei (%) (24 h, replicate 1): 55% and 54%
Population Hoechst High Intensity Objects (%) (24 h, replicate 1): 14% and 18%
Population Membrane Permeable-Phenotype (%) (24 h, replicate 1): 11%
Population Normal (%) (24 h, replicate 1): 85% and 81%
Population Pyknosed Nuclei (%) (24 h, replicate 1): 18% and 9%
Total Cell Count (24 h, replicate 1): 176 and 163
Population Fragmented Nuclei (%) (24 h, replicate 2): 43% and 49%
Population Healthy Nuclei (%) (24 h, replicate 2): 47% and 28%
Population Hoechst High Intensity Objects (%) (24 h, replicate 2): 36% and 30%
Population Membrane Permeable-Phenotype (%) (24 h, replicate 2): 18% and 20%
Population Mitochondria Different-Phenotype (%) (24 h, replicate 2): 13% and 26%
Population Normal (%) (24 h, replicate 2): 63% and 69%
Population Pyknosed Nuclei (%) (24 h, replicate 2): 8% and 22%
Total Cell Count (24 h, replicate 2): 73 and 76

Reference: ChEMBL document CHEMBL4689842, “EUbOPEN Chemogenomics Library wave 1” (2021)
